The values that follow come from ChEMBL document CHEMBL4396869, “Design and Synthesis of Selective Phosphodiesterase 4D (PDE4D) Allosteric Inhibitors for the Treatment of Fragile X Syndrome and Other Brain Disorders” (J Med Chem, 2019).

Molecules are shown by their SMILES. Values after ≈ are worked out from the molar mass of the structure shown. Active and inactive are the calls of the source. No cut-off for these calls is given here.

The nature of data set [1]: Drug level in Wistar rat hepatocytes treated with 2-(4-((2-(3-Chlorophenyl)-6-ethylpyrimidin-4-yl)methyl)phenyl)acetamide assessed as metabolite formation measured after 4 hrs by LC-UV/MS/MS analysis. The format is ADME, cell-based, Hepatocyte. The gist of the method: (§1)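 Metabolite identification: cryopreserved hepatocytes from male Wistar rat or human, 0.5×10^6 cells/mL in suspension, incubated 4 h at 37 °C; incubation medium analysed by LC-UV/MS/MS.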

The nature of data set [2]: Drug level in human hepatocytes treated with 2-(4-((2-(3-Chlorophenyl)-6-ethylpyrimidin-4-yl)methyl)phenyl)acetamide assessed as metabolite formation measured after 4 hrs by LC-UV/MS/MS analysis. The format is ADME, cell-based, Hepatocyte. The method, boiled down:
as §1

The target of data set [3] is 3',5'-cyclic-AMP phosphodiesterase 4B (Homo sapiens, UniProt Q07343, S133D). The data set can be described thus: Inhibition of recombinant human His6-tagged PDE4B1 UCR1 S133D mutant expressed in baculovirus infected Sf9 insect cells using cAMP as substrate preincubated for 5 to 10 mins followed by substrate addition and measured for 10 mins by yeast myokinase/pyruvate kinase/lactate dehydrogenase-coupled fluorescence assay.
3',5'-cyclic-AMP phosphodiesterase 4B, sequence (Q07343 whole entry S133D): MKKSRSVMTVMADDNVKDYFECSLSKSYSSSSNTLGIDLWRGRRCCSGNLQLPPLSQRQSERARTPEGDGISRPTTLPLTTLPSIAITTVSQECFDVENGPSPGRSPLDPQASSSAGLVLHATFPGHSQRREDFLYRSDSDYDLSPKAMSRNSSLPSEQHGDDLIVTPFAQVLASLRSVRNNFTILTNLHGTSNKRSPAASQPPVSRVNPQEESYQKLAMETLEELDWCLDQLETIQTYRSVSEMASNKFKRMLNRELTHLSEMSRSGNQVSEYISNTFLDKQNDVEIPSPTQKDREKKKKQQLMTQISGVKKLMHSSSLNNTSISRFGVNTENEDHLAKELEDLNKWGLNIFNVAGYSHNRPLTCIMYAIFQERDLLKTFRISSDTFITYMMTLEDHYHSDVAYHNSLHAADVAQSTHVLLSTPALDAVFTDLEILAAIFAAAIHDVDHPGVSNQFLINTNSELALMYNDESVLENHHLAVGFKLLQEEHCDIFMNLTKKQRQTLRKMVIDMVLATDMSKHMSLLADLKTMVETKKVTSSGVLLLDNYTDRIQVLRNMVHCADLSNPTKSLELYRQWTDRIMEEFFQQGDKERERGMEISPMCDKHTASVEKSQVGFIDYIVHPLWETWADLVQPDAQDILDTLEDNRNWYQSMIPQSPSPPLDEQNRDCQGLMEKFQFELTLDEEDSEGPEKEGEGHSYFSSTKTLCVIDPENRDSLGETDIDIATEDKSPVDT

The nature of data set [4]: Ratio of AUC in po dosed mouse brain to plasma. The class given is ADME, organism-based. The method, boiled down:
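Mice were dosed orally in 5% DMSO, 5% Solutol, 90% PBS. Drug exposure was measured in plasma and brain, and the ratio was taken from brain AUC over plasma AUC.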

A short description of data set [5]: Protein binding in dog plasma. The class given is ADME, cell-free, Canis lupus familiaris. The following applies: read-out: PPB.
The nature of data set [6]: Stability in human liver microsomes assessed as parent compound remaining at 1 uM measured after 30 mins by LC-MS/MS analysis. The format is ADME, Microsome. The following applies: read-out: Stability. The gist of the method: (§2)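 Liver microsome stability run by a contract lab using standard protocols. Parent compound remaining measured after 30 min incubation.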
Data set [7] can be described thus: Protein binding in rat plasma. The class given is ADME, cell-free. As to conditions: read-out: PPB.
A short description of data set [8]: Inhibition of recombinant human His6-tagged PDE4D7 UCR1 S129D mutant expressed in baculovirus infected Sf9 insect cells using cAMP as substrate preincubated for 5 to 10 mins followed by substrate addition and measured for 10 mins by yeast myokinase/pyruvate kinase/lactate dehydrogenase-coupled fluorescence assay.
Data set [9] in a line: Permeability across apical to basal side in MDCK-MDR1 cells. The format is ADME, cell-based, Canis lupus familiaris. The following applies: dog. The gist of the method:
(§3)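 Cellular permeability in MDCK-MDR1 cells, apical-to-basal and basal-to-apical, run by a contract lab using standard protocols. Efflux ratio taken as B-A/A-B.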

Data set [10] in a line: Oral bioavailability in mouse. The class given is ADME, organism-based. The following applies: in vivo.
In another data set the target is Cytochrome P450 2C9 (Homo sapiens, UniProt P11712). Nature of the data set: Inhibition of CYP2C9 (unknown origin) by fluorescence-based assay. The class given is ADME. The gist of the method: (§4)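 CYP inhibition run with a fluorescent substrate by a contract laboratory under standard protocols; IC50 reported.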
Cytochrome P450 2C9, sequence (P11712 whole entry): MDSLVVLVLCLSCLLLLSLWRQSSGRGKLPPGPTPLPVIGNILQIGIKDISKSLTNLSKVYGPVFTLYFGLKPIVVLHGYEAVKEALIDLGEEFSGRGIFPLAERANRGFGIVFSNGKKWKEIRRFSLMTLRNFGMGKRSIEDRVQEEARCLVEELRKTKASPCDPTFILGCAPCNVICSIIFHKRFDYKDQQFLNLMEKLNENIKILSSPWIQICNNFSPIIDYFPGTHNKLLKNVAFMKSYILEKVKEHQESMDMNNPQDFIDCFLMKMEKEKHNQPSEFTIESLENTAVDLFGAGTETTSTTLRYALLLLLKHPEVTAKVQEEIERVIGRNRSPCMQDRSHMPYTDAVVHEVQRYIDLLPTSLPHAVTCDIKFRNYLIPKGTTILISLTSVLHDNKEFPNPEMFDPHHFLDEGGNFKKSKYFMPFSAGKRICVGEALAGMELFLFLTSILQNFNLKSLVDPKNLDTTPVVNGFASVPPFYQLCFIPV
Data set [11] can be described thus: Stability in dog liver microsomes assessed as parent compound remaining at 1 uM measured after 30 mins by LC-MS/MS analysis. The class given is ADME, Canis lupus familiaris, Microsome. The following applies: read-out: Stability. The gist of the method:
as §2

Data set [12] is described as follows: Solubility of the compound in FaSSIF. The class given is physicochemical. As to conditions: simulated gi fluid. The method, boiled down: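 Kinetic solubility measured in fasted state simulated intestinal fluid (FaSSIF), run by a contract lab using standard protocols.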
For another data set, the target named is Cytochrome P450 2D6 (Homo sapiens, UniProt P10635). The data set can be described thus: Inhibition of CYP2D6 (unknown origin) by fluorescence-based assay. The format is ADME. The method, boiled down:
as §4

Data set [13] is described as follows: Stability in monkey liver microsomes assessed as parent compound remaining at 1 uM measured after 30 mins by LC-MS/MS analysis. The class given is ADME, Macaca mulatta, Microsome. The following applies: rhesus monkey, read-out: Stability. The gist of the method:
as §2

A short description of data set [14]: Stability in mouse liver microsomes assessed as parent compound remaining at 1 uM measured after 30 mins by LC-MS/MS analysis. The class given is ADME, Microsome. The following applies: read-out: Stability. The method, boiled down:
as §2

A short description of data set [15]: Stability in Wistar rat hepatocytes assessed as parent compound remaining measured after 4 hrs by LC-UV/MS/MS analysis. The class given is ADME, cell-based, Hepatocyte. As to conditions: read-out: Stability. The gist of the method: (§5)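 Metabolite identification run with cryopreserved hepatocytes from male Wistar rats and from humans, 0.5×10^6 cells/mL in suspension, incubated 4 h at 37 °C. Incubation medium analysed by LC-UV/MS/MS.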

Data set [16] in a line: Stability in rat liver microsomes assessed as parent compound remaining at 1 uM measured after 30 mins by LC-MS/MS analysis. The class given is ADME, Microsome. As to conditions: read-out: Stability. The method, boiled down: as §2
In data set [17] the test system is Mus musculus. The data set can be described thus: Memory enhancement effect in ICR mouse assessed as improvement in novel object discrimination at 1 to 3 mg/kg, po administered via gavage measured for 5 mins by open field test. The class given is functional, organism-based. The gist of the method: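 Male ICR mice (25–30 g), dosed by oral gavage in 5% DMSO, 5% Solutol in PBS. Three phases in an open field box: 10 min habituation on day 1, 5 min training with identical objects on day 2, 5 min test with familiar and novel objects on day 3 (24 h delay). Exploration times recorded; discrimination index d2 = (b − a)/(a + b).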

Data set [18] in a line: Inhibition of recombinant human wild-type His6-tagged PDE4D7 UCR1 domain (S129 residues) expressed in baculovirus infected Sf9 insect cells using cAMP as substrate preincubated for 5 to 10 mins followed by substrate addition and measured for 10 mins by yeast myokinase/pyruvate kinase/lactate dehydrogenase-coupled fluorescence assay.
A short description of data set [19]: Protein binding in human plasma. The format is ADME, cell-free. As to conditions: read-out: PPB.
Data set [20] can be described thus: Protein binding in mouse plasma. The class given is ADME, cell-free. The following applies: read-out: PPB.
Data set [21] can be described thus: Efflux ratio of permeability across basal to apical side over apical to basal side in MDCK-MDR1 cells. The format is ADME, cell-based, Canis lupus familiaris. The following applies: dog.
Data set [22] in a line: Permeability across basal to apical side in MDCK-MDR1 cells. The class given is ADME, cell-based, Canis lupus familiaris. The following applies: dog. The method, boiled down: as §3
A short description of data set [23]: Half life in po dosed mouse plasma. The format is ADME, organism-based. As to conditions: in vivo.
In a further data set the target is Cytochrome P450 2C19 (Homo sapiens, UniProt P33261). Nature of the data set: Inhibition of […] (unknown origin) by fluorescence-based assay. The class given is ADME. The method, boiled down: as §4
Cytochrome P450 2C19, sequence (P33261 whole entry): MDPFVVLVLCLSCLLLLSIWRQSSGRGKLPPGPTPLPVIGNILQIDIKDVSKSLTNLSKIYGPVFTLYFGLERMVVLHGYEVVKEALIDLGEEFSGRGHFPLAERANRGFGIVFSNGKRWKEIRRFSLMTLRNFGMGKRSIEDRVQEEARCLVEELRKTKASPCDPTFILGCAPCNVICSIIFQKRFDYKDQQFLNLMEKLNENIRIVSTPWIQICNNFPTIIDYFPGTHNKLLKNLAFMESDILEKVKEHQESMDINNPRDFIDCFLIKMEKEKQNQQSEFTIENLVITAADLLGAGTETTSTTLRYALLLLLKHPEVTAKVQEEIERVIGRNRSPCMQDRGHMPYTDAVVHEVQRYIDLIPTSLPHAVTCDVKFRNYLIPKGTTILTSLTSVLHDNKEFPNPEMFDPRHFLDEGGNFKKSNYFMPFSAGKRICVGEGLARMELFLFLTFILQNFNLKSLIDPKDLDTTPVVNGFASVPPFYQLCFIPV
In the next data set the target is Cytochrome P450 3A4 (Homo sapiens, UniProt P08684). The data set can be described thus: Inhibition of CYP3A4 (unknown origin) by fluorescence-based assay. The class given is ADME. The gist of the method: as §4
Cytochrome P450 3A4, sequence (P08684 whole entry): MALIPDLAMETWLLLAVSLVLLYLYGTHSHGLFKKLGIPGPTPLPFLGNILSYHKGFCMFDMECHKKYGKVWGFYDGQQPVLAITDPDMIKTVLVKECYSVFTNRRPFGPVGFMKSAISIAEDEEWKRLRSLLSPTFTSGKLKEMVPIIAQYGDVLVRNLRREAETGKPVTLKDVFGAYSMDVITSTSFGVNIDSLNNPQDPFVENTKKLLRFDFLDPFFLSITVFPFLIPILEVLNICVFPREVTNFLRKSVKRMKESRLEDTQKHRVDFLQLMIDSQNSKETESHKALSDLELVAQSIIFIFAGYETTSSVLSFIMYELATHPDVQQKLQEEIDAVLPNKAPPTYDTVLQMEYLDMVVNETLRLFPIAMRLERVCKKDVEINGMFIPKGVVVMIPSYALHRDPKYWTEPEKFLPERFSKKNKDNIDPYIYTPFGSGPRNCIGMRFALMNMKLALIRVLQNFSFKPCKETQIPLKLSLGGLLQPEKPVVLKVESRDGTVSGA
Data set [24] in a line: Aqueous kinetic solubility of the compound at pH 7 at 100 uM measured after 1 hr. The format is physicochemical. The following applies: buffer, pH 7, 1 h.
Data set [25] in a line: Half life in po dosed mouse brain. The format is ADME, organism-based. The following applies: in vivo.
A short description of data set [26]: Therapeutic index, ratio of compound effect for induction of emesis in ICR mouse assessed as reduction in ketamine/xylazine-induced duration of anesthesia at 10 to 30 mg/kg, po to compound effect for memory enhancement effect in ICR mouse assessed as improvement in novel object discrimination at 1 to 3 mg/kg, po. The class given is toxicity, organism-based. As to conditions: in vivo. The gist of the method: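 Male ICR mice (25–30 g) were gavaged with compound in 5% DMSO, 5% Solutol in PBS. Object recognition ran as 10 min habituation on day 1, 5 min training on day 2 and 5 min testing on day 3, scored as d2 = (b−a)/(a+b). Thirty minutes after an oral dose, ketamine 80 mg/kg plus xylazine 10 mg/kg was given IP, and anesthesia duration was timed from loss to return of the righting reflex. The index compares effective doses in the two tests.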

Data set [27] in a line: Inhibition of recombinant human His6-tagged PDE4D7 UCR1 S129D mutant expressed in baculovirus infected Sf9 insect cells using cAMP as substrate preincubated for 5 to 10 mins followed by substrate addition and measured for 10 mins in presence of BSA by yeast myokinase/pyruvate kinase/lactate dehydrogenase-coupled fluorescence assay.
Data set [28] is filed under the species Homo sapiens. Nature of the data set: Selectivity ratio of IC50 for recombinant human His6-tagged PDE4B1 UCR1 S133D mutant expressed in baculovirus infected Sf9 insect cells to IC50 for recombinant human His6-tagged PDE4D7 UCR1 S129D mutant expressed in baculovirus infected Sf9 insect cells.
The test system of data set [29] is Mus musculus. The data set can be described thus: Induction of emesis in ICR mouse assessed as reduction in ketamine/xylazine-induced duration of anesthesia at 10 to 30 mg/kg, po pretreated for 30 mins followed by ketamine/xylazine addition. The format is organism-based. As to conditions: in vivo. The gist of the method: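 Male ICR mice, 25–30 g. Test agents given by oral gavage in 5% DMSO, 5% Solutol in PBS, or rolipram IP; ketamine (80 mg/kg) plus xylazine (10 mg/kg) IP given 30 min after PO or 15 min after IP dosing. Endpoint: time from loss to return of righting reflex.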

For data set [30], the species on record is Homo sapiens. The data set can be described thus: Selectivity ratio of IC50 for recombinant human wild-type His6-tagged PDE4D7 UCR1 domain (S129 residues) expressed in baculovirus infected Sf9 insect cells to IC50 for recombinant human His6-tagged PDE4D7 UCR1 S129D mutant expressed in baculovirus infected Sf9 insect cells.
Data set [31] is described as follows: Stability in human hepatocytes assessed as parent compound remaining measured after 4 hrs by LC-UV/MS/MS analysis. The class given is ADME, cell-based, Hepatocyte. As to conditions: read-out: Stability. The gist of the method:
as §5

Cytochrome P450 2D6, sequence (P10635 whole entry): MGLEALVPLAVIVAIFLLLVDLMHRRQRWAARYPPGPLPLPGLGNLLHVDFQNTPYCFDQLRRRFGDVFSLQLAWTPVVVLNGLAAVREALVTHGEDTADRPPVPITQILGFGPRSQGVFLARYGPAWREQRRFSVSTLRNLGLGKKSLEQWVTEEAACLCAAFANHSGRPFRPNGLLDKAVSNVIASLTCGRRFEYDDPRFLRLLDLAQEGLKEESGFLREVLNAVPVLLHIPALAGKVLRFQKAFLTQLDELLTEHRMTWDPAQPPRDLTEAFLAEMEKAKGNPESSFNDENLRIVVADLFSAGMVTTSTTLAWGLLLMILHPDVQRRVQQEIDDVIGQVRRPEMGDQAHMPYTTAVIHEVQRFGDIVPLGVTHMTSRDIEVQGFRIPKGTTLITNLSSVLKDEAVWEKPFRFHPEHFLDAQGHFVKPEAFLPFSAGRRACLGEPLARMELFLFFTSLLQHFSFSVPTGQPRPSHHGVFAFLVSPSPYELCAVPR

Take `CCc1cc(Cc2ccc(CC(=O)O)cc2)nc(-c2cccc(Cl)c2)n1`: the Drug metabolism result in [1] and in data set [2] was “Metabolite_Detected” throughout.
Regarding `CCc1cc(Cc2ccc(CC(N)=O)cc2)nc(-c2cccc(Cl)c2)n1`, the IC50 was 0.225 µM in data set [3]; 0.0017 µM in [8]; greater than 100 µM against Cytochrome P450 2C9; greater than 100 µM on Cytochrome P450 2D6; 0.313 µM in [18]; 29 µM on Cytochrome P450 2C19. Besides, the IC50 on Cytochrome P450 3A4 came to 5.9 µM. Moreover, the “Ratio AUC” value in data set [4] came to 2.7. Further, the fraction unbound in data set [5], in [7], in data set [19] and in [20] was 0.002 to 0.005 throughout. Besides, the remaining at 0.5 h, 1 µM in [6], in data set [11], in [13], in [14] and in data set [16] was 54 to 90% each time. Also, the permeability in data set [9] worked out at 24.1 ×10⁻⁶ cm/s; in data set [22], 22 ×10⁻⁶ cm/s. This molecule yielded a bioavailability in data set [10] of 53%. In [12], this molecule had a solubility of 100 µM (≈ 36.6 µg/mL). For the same molecule, the remaining at 4 h was 66.8% in data set [15] and 93.2% in [31]. Moreover, the result with Mus musculus [17] was Active. Further, the Ratio in data set [21] was 0.9. The t1/2 in [23] is 27.6 min; in data set [25], 26.4 min. In addition, the Kinetic_solubility in data set [24] is less than 1.6 µM. Further, the selectivity ratio in data set [26] came out at 10. Moreover, in data set [27], the inhibition entry is “Active”. The Ratio IC50 in the data set filed under Homo sapiens [28] was determined as 132; in the data set filed under Homo sapiens [30] it was 184. Further, in the data set on Mus musculus [29], the Activity entry is on record as “Toxic”.
